Our source for the yeast fitness values is the RNAGym collection of RNA variant scans (doi:10.1126/science.aae0568).

Fewer inactive variants are shown than the library holds.

The labels stand for the following.
B1: tRNA (parent)
chain: GUUCCGUUGGCGUAAUGGUAACGCGUCUCCCUCCUAAGGAGAAGACUGCGGGUUCGAGUCCCGUACGGAACG

Variants of B1 are the subject of this series. The experiment in a line: yeast fitness relative to wild type (ratio to wild type); higher = fitter; tRNA-Arg(CCU), competitive growth, 37 C, YPD. An outline of the steps:
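The tRNA-Arg(CCU) gene variants were made by chemical synthesis with a 3% per-site mutation rate at 69 sites and inserted at the native genomic locus of Saccharomyces cerevisiae. After pooling, the strains were competed in YPD at 37°C for 24 hours in six parallel replicates. Gene amplicons from the start population and each end population were read by 100-nucleotide paired-end sequencing, and Darwinian fitness relative to wild type was taken from genotype frequency changes. Genotypes needed ≥ 100 starting reads, and estimates < 0.5 were set to 0.5.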
With C29A U35A G56A, the yeast fitness is 0.741.

As to C29G C55U A65C A70U, the yeast fitness came out at 0.532.

In the case of C29U C33U U35C U54A, the yeast fitness is not above 0.5.

C29G U59G U64C: the yeast fitness was 0.549.

On to C29G C30G C49A G56C C61U, for which the yeast fitness worked out at 0.982.

For the variant C29A C30A G50A, the yeast fitness was not above 0.5.

As to C29G G52C A57U, the yeast fitness is not above 0.5.

Turning to C29A C33G A45C, the yeast fitness was 0.543.

Turning to C29A C34G A42C C49G G68A, the yeast fitness was not above 0.5.

In the case of C29G A65U A70G, the yeast fitness is 0.506.

In the case of C29U G44C, the yeast fitness was found to be 0.825.

Regarding C29G U35A A42U, the yeast fitness was not above 0.5.

In the case of C29U G52C, the yeast fitness was found to be 0.579.

In the case of C29G U35A A36C C62A, the yeast fitness was not above 0.5.

With C29U C31U C66U, the yeast fitness came to 0.591.

For C29U C49G C60A, the yeast fitness is not above 0.5.

For the variant C29U A45C C60A, the yeast fitness was 0.598.

For C29G U53G, the yeast fitness was not above 0.5.

Consider C29U A37C, for which the yeast fitness turned out to be 0.894.

C29A C30G G38U: the yeast fitness was not above 0.5.

Take C29A A57C U59A: the yeast fitness was found to be 0.55.

For C29A C31G C49A C55G, the yeast fitness was determined as 0.549.

As for C29U A42U A43U A57C A70G, the yeast fitness was 0.577.

Regarding C29G U32A U64A, the yeast fitness is not above 0.5.

Turning to C29A C33G U35C C49U A57C C60A, the yeast fitness stood at 0.644.

For C29A C33G A70G, the yeast fitness is not above 0.5.

In the case of C29U C30U A65G, the yeast fitness was 0.704.

For C29G C49A A70C, the yeast fitness worked out at 0.538.

For the variant C29G C49A A70G, the yeast fitness was not above 0.5.

With C29A C30U G48A G50A C60A, the yeast fitness was not above 0.5.

As to C29G G48C C61A, the yeast fitness is 0.564.

On to C29G G38C C49U A65U, for which the yeast fitness was not above 0.5.

With C29G A43G A45C, the yeast fitness is not above 0.5.

Regarding C29U A57C, the yeast fitness is 0.611.

Consider C29U A40U U53A C60A A65G, for which the yeast fitness is not above 0.5.

For C29A U32A A65C, the yeast fitness is not above 0.5.

Consider C29U C62U A70C, for which the yeast fitness was 0.604.

With C29G G44C C49A U64C, the yeast fitness was not above 0.5.

C29G C55A: the yeast fitness was 0.577.

For the variant C29G C55G, the yeast fitness came to 0.538.

For C29G U35A G58C C66U, the yeast fitness is not above 0.5.

For C29G U35A G58C, the yeast fitness was not above 0.5.

C29G U47A C66A: the yeast fitness is 0.532.

Turning to C29G G52C A57U A65G, the yeast fitness is not above 0.5.

As to C29G U35A A36C G68A, the yeast fitness was not above 0.5.

On to C29A C66U, for which the yeast fitness was 0.627.

With C29U C31A G38C, the yeast fitness was not above 0.5.

With C29G G48A A65G C66U, the yeast fitness was not above 0.5.

Turning to C29A C34U A36U, the yeast fitness was found to be 0.568.

Consider C29U A43U A69C, for which the yeast fitness was found to be 0.735.

Turning to C29G A40C A42C A65C, the yeast fitness came to 0.565.

On to C29G U32A A65U, for which the yeast fitness is not above 0.5.

In the case of C29G A37C G63A, the yeast fitness is not above 0.5.

C29U C33A C34U G51C U64A C66U A69C: the yeast fitness is not above 0.5.

For C29G C49G C60G, the yeast fitness is not above 0.5.

Consider C29G A36U A65U, for which the yeast fitness is not above 0.5.

Turning to C29U A43U A70C, the yeast fitness turned out to be 1.01.

With C29G U35A A36C, the yeast fitness is not above 0.5.

Turning to C29G C49G C55A, the yeast fitness was not above 0.5.

C29U C33U G39C A57U: the yeast fitness was not above 0.5.

Take C29A A65U G67A: the yeast fitness was determined as 0.5.

Regarding C29G U32G G38A C46U A70U, the yeast fitness is not above 0.5.

Turning to C29A C49A A70G, the yeast fitness is not above 0.5.

With C29G A40G, the yeast fitness stood at 0.648.

Turning to C29U C34A G51A, the yeast fitness came out at 0.664.

Consider C29U C46U, for which the yeast fitness is 0.929.

As to C29U C46A, the yeast fitness was 0.932.

On to C29A C34G, for which the yeast fitness was not above 0.5.

For the variant C29G A36G G38A A45G, the yeast fitness is not above 0.5.

C29G G41A U47G: the yeast fitness is not above 0.5.

In the case of C29U C46G G56A C60A C62G C66A, the yeast fitness was 0.543.

For C29U G51A, the yeast fitness was found to be 0.883.

On to C29A C55U G63C, for which the yeast fitness was not above 0.5.

For C29U G41C, the yeast fitness came out at 0.776.

On to C29U G44C C60A, for which the yeast fitness is not above 0.5.

Take C29G G56C: the yeast fitness was not above 0.5.

Regarding C29G A42C G51A A70U, the yeast fitness was not above 0.5.

Turning to C29U C55U, the yeast fitness was 0.636.

Take C29G A40C A43G A45C U47C C62U A69C: the yeast fitness is not above 0.5.

Regarding C29G C55A A69U, the yeast fitness was not above 0.5.

In the case of C29U A43C G50C C60A, the yeast fitness amounted to 0.634.

With C29G A43U C46U G67C, the yeast fitness is not above 0.5.

As for C29G G50A, the yeast fitness came out at 0.605.

For the variant C29G U47A G48A, the yeast fitness is 0.553.

Turning to C29A G39A C49A C66G, the yeast fitness is not above 0.5.

With C29A G56C A57G G68U, the yeast fitness was not above 0.5.

As for C29G U32C A70C, the yeast fitness was 0.555.

As for C29U A36U C61U, the yeast fitness is not above 0.5.

With C29U C31A C46U, the yeast fitness stood at 0.552.

C29G G48C C60G: the yeast fitness turned out to be 0.515.

For C29G C31U A37U C62U A70G, the yeast fitness is not above 0.5.

For the variant C29A A70U, the yeast fitness turned out to be 0.891.

Turning to C29A A70C, the yeast fitness worked out at 0.635.

Regarding C29A C34G A36G A40C U47A U64C, the yeast fitness was not above 0.5.

C29U A65C C66G: the yeast fitness was found to be 0.57.

C29G C31A U47A U59A C60U C62G C66U: the yeast fitness is not above 0.5.

On to C29U G63C, for which the yeast fitness is 0.728.

Consider C29U G38C C46A, for which the yeast fitness is not above 0.5.

Regarding C29G G39C A65C, the yeast fitness was 0.546.

As to C29G C33G U35G G44A A57G C66U A69U, the yeast fitness was not above 0.5.

Turning to C29G C49G G51U A57G, the yeast fitness is not above 0.5.

Consider C29U A42U A43U C55G, for which the yeast fitness stood at 0.545.

Regarding C29G U47G A57G A69U, the yeast fitness was not above 0.5.

As for C29A C55U A69U, the yeast fitness was not above 0.5.

As to C29A C60A, the yeast fitness came out at 0.616.

Consider C29G U35C U54C C61A, for which the yeast fitness was not above 0.5.

As for C29A G44A A70G, the yeast fitness stood at 0.804.

For C29G C49A U64A, the yeast fitness is not above 0.5.

In the case of C29U G58C G68A, the yeast fitness was not above 0.5.

For the variant C29A C31A A40U C49U, the yeast fitness was not above 0.5.

In the case of C29U G38C A45G G51C, the yeast fitness is not above 0.5.

In the case of C29G C49G G56A, the yeast fitness was not above 0.5.

In the case of C29U C31U U54G A65U G67A, the yeast fitness amounted to 0.565.

C29U C55G G68C: the yeast fitness was not above 0.5.

On to C29U A42U A45C, for which the yeast fitness amounted to 0.51.

Consider C29A C46G A65G A70U, for which the yeast fitness was not above 0.5.

On to C29G C30U C46U G48A G56A C61U C62G, for which the yeast fitness is not above 0.5.

Take C29U G58C A65G: the yeast fitness turned out to be 0.61.

As to C29U C62G G68A, the yeast fitness is not above 0.5.

C29U G38C G39A A65G C66A G67A: the yeast fitness is not above 0.5.

Consider C29G C61U C66A, for which the yeast fitness was not above 0.5.

For C29U A65C A69C, the yeast fitness is not above 0.5.

As for C29U C31U U54G A65C G67A, the yeast fitness stood at 0.549.

Turning to C29U A37G C61G A69U, the yeast fitness is not above 0.5.

For the variant C29G A43U, the yeast fitness was 0.594.

Consider C29G C30U A65G, for which the yeast fitness is not above 0.5.

C29U G38A G48C C62G: the yeast fitness is 0.525.

Consider C29G C49G G68C, for which the yeast fitness was not above 0.5.

C29G U35C G38C A57G: the yeast fitness was not above 0.5.

For the variant C29G A40U G50C, the yeast fitness is 0.636.

Consider C29G C33G G41C C66U, for which the yeast fitness was 0.607.

Turning to C29G C60U, the yeast fitness is 0.576.

For C29U G48C A65U, the yeast fitness was not above 0.5.

In the case of C29G U64G, the yeast fitness was determined as 0.635.

Turning to C29G U64C, the yeast fitness stood at 0.688.

With C29G A36U A42G C55A, the yeast fitness was not above 0.5.

Turning to C29U A43G U53G G63A, the yeast fitness is not above 0.5.

Take C29A C49A C62A C66U: the yeast fitness was not above 0.5.

On to C29U A36G U54C, for which the yeast fitness amounted to 0.542.

Take C29A C62U: the yeast fitness turned out to be 0.723.

With C29G U35C G56A C62G, the yeast fitness is not above 0.5.

Take C29U C33A C34U C46G: the yeast fitness is not above 0.5.

With C29G C30U A36C G39A C46G, the yeast fitness amounted to 0.52.

Turning to C29U C49A U64C, the yeast fitness is 0.597.

On to C29G C49U A65C, for which the yeast fitness is not above 0.5.

With C29G C60U G67A A69U, the yeast fitness was found to be 0.588.

C29A G67C: the yeast fitness came to 0.646.

Regarding C29A G67A, the yeast fitness was 0.605.

In the case of C29G C34G, the yeast fitness is 0.563.

Take C29G G48A U59C: the yeast fitness is not above 0.5.

Turning to C29G C31A U35C G67A, the yeast fitness is not above 0.5.

On to C29U G44C A57U, for which the yeast fitness was found to be 0.635.

Consider C29G U35C U54C U64C, for which the yeast fitness is not above 0.5.

Regarding C29U C31A C66G G67U, the yeast fitness was not above 0.5.

In the case of C29A G41A A43C C49U, the yeast fitness was not above 0.5.

In the case of C29G C46U A57G, the yeast fitness turned out to be 0.642.

Take C29U A43C G51A: the yeast fitness is not above 0.5.

With C29G A40U C66U, the yeast fitness is not above 0.5.

Turning to C29G C30U G41C C66G G68A, the yeast fitness was not above 0.5.

As for C29A G58A C61G A70U, the yeast fitness is 0.642.

As to C29A A45C C46G G68C, the yeast fitness was not above 0.5.

Take C29U A43G G44A C46A: the yeast fitness worked out at 0.609.

With C29U A43U C46A C61G G68A, the yeast fitness is 0.567.

For the variant C29G U32C A42C, the yeast fitness was 0.54.

Consider C29U G41A A42C G50C A70G, for which the yeast fitness is not above 0.5.

Take C29U C34G A43U C62U A65U A69C: the yeast fitness was not above 0.5.

On to C29U A70G, for which the yeast fitness was 0.887.
